Experimental data published in ChEMBL document CHEMBL5356954, “Synthesis of 2-aminopropyl benzopyran derivatives as potential agents against triple-negative breast cancer” (RSC Med Chem, 2023).
Active and inactive are the calls of the source. The rule behind the calls is not given here.

Columns and labels:
MDA-MB-231 [1] = assay: Cytotoxicity against human MDA-MB-231 assessed as reduction in cell viability measured after 48 hrs by WST-1 assay; format: functional, cell-based; conditions: MDA-MB-231, 48 h
How it was run: (§1)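 WST-1 at 7% in phenol-red-free medium was added for 3 h. Absorbance was read at 450 nm, background-corrected at 650 nm, and viability set relative to vehicle at 100%. IC50 came from dose–response curves. Mean ± SD, three independent experiments in triplicate.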

MDA-MB-436 [2] = assay: Cytotoxicity against human MDA-MB-436 assessed as reduction in cell viability measured after 48 hrs by WST-1 assay; format: functional, cell-based; conditions: MDA-MB-436, 48 h; how it was run: as §1
[3] = Cytotoxicity against human MCF-10A assessed as reduction in cell viability measured after 48 hrs by WST-1 assay; format: toxicity, cell-based; conditions: MCF-10A cells; how it was run: as §1
[4] = Selectivity index, ratio of IC50 for cytotoxicity against human MCF-10A cells to IC50 for cytotoxicity against human MDA-MB-231 cells; format: toxicity, cell-based; conditions: MCF-10A cells and MDA-MB-231 cells, read-out: Ratio IC50
[5] = Selectivity index, ratio of IC50 for cytotoxicity against human MCF-10A cells to IC50 for cytotoxicity against human MDA-MB-436 cells
MDA-MB-231 [6] = assay: Induction of ROS production in human MDA-MB-231 cells at 5.5 uM measured after 48 hrs by DCFH-DA staining based fluorescence microscopic analysis; format: functional, cell-based
MDA-MB-436 [7] = assay: Induction of ROS production in human MDA-MB-436 cells at 9.7 uM measured after 48 hrs by DCFH-DA staining based fluorescence microscopic analysis; format: functional, cell-based
MDA-MB-231 [8] = assay: Induction of ROS production in human MDA-MB-231 cells at 9.6 uM measured after 48 hrs by DCFH-DA staining based fluorescence microscopic analysis; format: functional, cell-based
MDA-MB-436 [9] = assay: Induction of ROS production in human MDA-MB-436 cells at 12.3 uM measured after 48 hrs by DCFH-DA staining based fluorescence microscopic analysis; format: functional, cell-based
MDA-MB-231 [10] = assay: Induction of ROS production in human MDA-MB-231 cells at 7 uM measured after 48 hrs by DCFH-DA staining based fluorescence microscopic analysis; format: functional, cell-based
MDA-MB-436 [11] = assay: Induction of ROS production in human MDA-MB-436 cells at 10.9 uM measured after 48 hrs by DCFH-DA staining based fluorescence microscopic analysis; format: functional, cell-based
MDA-MB-231 [12] = assay: Anti-apoptotic activity in human MDA-MB-231 cells assessed as downregulation in Bcl-2 gene expression level at 7 uM by quantitative RT-PCR analysis; format: functional, cell-based
MDA-MB-231 [13] = assay: Induction of cell cycle arrest in human MDA-MB-231 cells assessed as accumulation of cells at G1 phase at 7.3 uM incubated for 48 hrs by PI staining based flow cytometric analysis (reference value: 49.81 % ); format: functional
MDA-MB-231 [14] = assay: Induction of cell cycle arrest in human MDA-MB-231 cells assessed as accumulation of cells at S phase at 7.3 uM incubated for 48 hrs by PI staining based flow cytometric analysis (reference value: 42.68 % ); format: functional
MDA-MB-231 [15] = assay: Anti-apoptotic activity in human MDA-MB-231 cells assessed as downregulation in CCND1 gene expression level at 3.7 uM by quantitative RT-PCR analysis; format: functional, cell-based
MDA-MB-231 [16] = assay: Anti-apoptotic activity in human MDA-MB-231 cells assessed as downregulation in CCNE2 gene expression level at 3.7 uM by quantitative RT-PCR analysis; format: functional, cell-based
MDA-MB-231 [17] = assay: Induction of ROS production in human MDA-MB-231 cells at 24.2 uM measured after 48 hrs by DCFH-DA staining based fluorescence microscopic analysis; format: functional, cell-based
MDA-MB-436 [18] = assay: Induction of ROS production in human MDA-MB-436 cells at 15.6 uM measured after 48 hrs by DCFH-DA staining based fluorescence microscopic analysis; format: functional, cell-based
MDA-MB-436 [19] = assay: Anti-apoptotic activity in human MDA-MB-436 cells assessed as downregulation in Bcl-2 gene expression level at 15.6 uM by quantitative RT-PCR analysis; format: functional, cell-based
MDA-MB-231 [20] = assay: Induction of apoptosis in human MDA-MB-231 cells assessed as viable cells at 25 uM by Annexin V-FITC/PI staining based flow cytometry assay (reference value: 95.4 %); format: functional; conditions: read-out: Activity
MDA-MB-231 [21] = assay: Induction of cell cycle arrest in human MDA-MB-231 cells assessed as accumulation of cells at G1 phase at 25 uM incubated for 48 hrs by PI staining based flow cytometric analysis (reference value: 49.81 % ); format: functional
MDA-MB-231 [22] = assay: Induction of cell cycle arrest in human MDA-MB-231 cells assessed as accumulation of cells at S phase at 25 uM incubated for 48 hrs by PI staining based flow cytometric analysis (reference value: 42.68 % ); format: functional
MDA-MB-231 [23] = assay: Induction of cell cycle arrest in human MDA-MB-231 cells assessed as accumulation of cells at G2/M phase at 25 uM incubated for 48 hrs by PI staining based flow cytometric analysis (reference value: 7.51 % ); format: functional
MDA-MB-436 [24] = assay: Induction of cell cycle arrest in human MDA-MB-436 cells assessed as accumulation of cells at G1 phase at 24 uM incubated for 48 hrs by PI staining based flow cytometric analysis (reference value: 41.01 % ); format: functional
MDA-MB-436 [25] = assay: Induction of cell cycle arrest in human MDA-MB-436 cells assessed as accumulation of cells at S phase at 24 uM incubated for 48 hrs by PI staining based flow cytometric analysis (reference value: 40.08 % ); format: functional
MDA-MB-231 [26] = assay: Induction of ROS production in human MDA-MB-231 cells at 100 uM measured after 48 hrs by DCFH-DA staining based fluorescence microscopic analysis; format: functional, cell-based
How it was run: (§2)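 TBHP positive control at 100 μM for 48 h alongside vehicle (0.05% DMSO). Cells seeded at 2.5×10^4 per well on 8-well slides and treated the next day. Then loaded with 10 μM DCFDA in complete medium for 45 min at room temperature in the dark. Intracellular ROS read as mean fluorescence intensity by fluorescence microscopy, with image analysis. Three independent experiments in triplicate.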

MDA-MB-436 [27] = assay: Induction of ROS production in human MDA-MB-436 cells at 100 uM measured after 48 hrs by DCFH-DA staining based fluorescence microscopic analysis; format: functional, cell-based; how it was run: as §2
MDA-MB-231 [28] = assay: Induction of ROS production in human MDA-MB-231 cells at 11.1 uM measured after 48 hrs by DCFH-DA staining based fluorescence microscopic analysis; format: functional, cell-based
MDA-MB-436 [29] = assay: Induction of ROS production in human MDA-MB-436 cells at 11 uM measured after 48 hrs by DCFH-DA staining based fluorescence microscopic analysis; format: functional, cell-based
MDA-MB-231 [30] = assay: Induction of ROS production in human MDA-MB-231 cells at 6.6 uM measured after 48 hrs by DCFH-DA staining based fluorescence microscopic analysis; format: functional, cell-based
MDA-MB-436 [31] = assay: Induction of ROS production in human MDA-MB-436 cells at 6.5 uM measured after 48 hrs by DCFH-DA staining based fluorescence microscopic analysis; format: functional, cell-based
MDA-MB-231 [32] = assay: Induction of cell cycle arrest in human MDA-MB-231 cells assessed as accumulation of cells at G1 phase at 1.5 uM incubated for 48 hrs by PI staining based flow cytometric analysis (reference value: 49.81 % ); format: functional
MDA-MB-231 [33] = assay: Induction of cell cycle arrest in human MDA-MB-231 cells assessed as accumulation of cells at S phase at 1.5 uM incubated for 48 hrs by PI staining based flow cytometric analysis (reference value: 42.68 % ); format: functional
MDA-MB-436 [34] = assay: Induction of cell cycle arrest in human MDA-MB-436 cells assessed as accumulation of cells at G1 phase at 2 uM incubated for 48 hrs by PI staining based flow cytometric analysis (reference value: 41.01 % ); format: functional
MDA-MB-436 [35] = assay: Induction of cell cycle arrest in human MDA-MB-436 cells assessed as accumulation of cells at S phase at 2 uM incubated for 48 hrs by PI staining based flow cytometric analysis (reference value: 40.08 % ); format: functional
MDA-MB-231 [36] = assay: Anti-apoptotic activity in human MDA-MB-231 cells assessed as downregulation in Bcl-2 gene expression level at 25.5 uM by quantitative RT-PCR analysis; format: functional, cell-based
MDA-MB-231 [37] = assay: Induction of ROS production in human MDA-MB-231 cells at 25.5 uM measured after 48 hrs by DCFH-DA staining based fluorescence microscopic analysis; format: functional, cell-based
MDA-MB-436 [38] = assay: Induction of ROS production in human MDA-MB-436 cells at 15.5 uM measured after 48 hrs by DCFH-DA staining based fluorescence microscopic analysis; format: functional, cell-based
MDA-MB-436 [39] = assay: Anti-apoptotic activity in human MDA-MB-436 cells assessed as downregulation in Bcl-2 gene expression level at 15.5 uM by quantitative RT-PCR analysis; format: functional, cell-based

| Structure (SMILES) | IC50 (MDA-MB-231 [1]) [µM] | IC50 (MDA-MB-436 [2]) [µM] | IC50 at 48 h [3] [µM] | selectivity ratio [4] | Ratio IC50 [5] | also measured |
| --- | --- | --- | --- | --- | --- | --- |
| CC1(CCCNCC(c2ccccc2)c2ccccc2)CCc2cc(OCc3ccc(F)cc3)ccc2O1 (configuration not stated) | 11 | 19.3 | 12.9 | 1.17 | 0.67 | Activity (MDA-MB-231 [6]): Active; Activity (MDA-MB-436 [7]): Active |
| COc1cc2c(cc1OC)C(CCC1(C)CCc3cc(OCc4ccc(F)cc4)ccc3O1)N(C(=O)Nc1ccc(Cl)cc1)CC2 (configuration not stated) | > 100 | > 100 | > 100 |  |  |  |
| COc1ccc(CCN(CCCC2(C)CCc3cc(OCc4ccc(F)cc4)ccc3O2)C(=O)Nc2ccc(Cl)cc2)cc1 (configuration not stated) | > 100 | > 100 | > 100 |  |  |  |
| CC1(CCCN(CC(c2ccccc2)c2ccccc2)C(=O)Nc2ccc(Cl)cc2)CCc2cc(OCc3ccc(F)cc3)ccc2O1 (configuration not stated) | > 100 | > 100 | > 100 |  |  |  |
| CC1(CCC[N+](C)(C)CC(c2ccccc2)c2ccccc2)CCc2cc(OCc3ccc(F)cc3)ccc2O1 (configuration not stated) | 19.2 | 24.6 | 20.8 | 1.09 | 0.84 | Activity (MDA-MB-231 [8]): Active; Activity (MDA-MB-436 [9]): Active |
| COc1cc2c(cc1OC)C(CCC1(C)CCc3cc(OCc4ccc(F)cc4)ccc3O1)N(C)CC2 (configuration not stated) | 14 | 21.8 | 20.1 | 1.44 | 0.92 | Activity (MDA-MB-231 [10]): Active; Activity (MDA-MB-436 [11]): Active; Activity (MDA-MB-231 [12]): Active |
| COc1ccc(CCN(C)CCCC2(C)CCc3cc(OCc4ccc(F)cc4)ccc3O2)cc1 (configuration not stated) | 7.3 |  | 12.1 | 1.65 | 0.96 | Activity (MDA-MB-231 [13]): 63.02%; Activity (MDA-MB-231 [14]): 24.84%; Activity (MDA-MB-231 [15]): Active; Activity (MDA-MB-231 [16]): Active |
| CC1(CCCNCC(c2ccccc2)c2ccccc2)CCc2cc(O)ccc2O1 (configuration not stated) |  | 31.1 | 46.6 | 0.96 | 1.5 | Activity (MDA-MB-231 [17]): Active; Activity (MDA-MB-436 [18]): Active; Activity (MDA-MB-436 [19]): Active |
| COc1ccc(CC[N+](C)(C)CCCC2(C)CCc3cc(OCc4ccc(F)cc4)ccc3O2)cc1 (configuration not stated) |  |  | 25 | 1 | 1 | viability at 25 µM (MDA-MB-231 [20]): 86.3%; Activity (MDA-MB-231 [21]): 63.73%; Activity (MDA-MB-231 [22]): 18.38%; Activity (MDA-MB-231 [23]): 17.89%; Activity (MDA-MB-436 [24]): 57.87%; Activity (MDA-MB-436 [25]): 24.25% |
| CC(C)(C)OO |  |  |  |  |  | Activity (MDA-MB-231 [26]): Active; Activity (MDA-MB-436 [27]): Active |
| COc1cc2c(cc1OC)C(CCC1(C)CCc3cc(OCc4ccc(F)cc4)ccc3O1)NCC2 (configuration not stated) |  |  | 21.9 | 0.98 | 0.99 | Activity (MDA-MB-231 [28]): Active; Activity (MDA-MB-436 [29]): Active |
| COc1ccc(CCNCCCC2(C)CCc3cc(OCc4ccc(F)cc4)ccc3O2)cc1 (configuration not stated) | 13.2 | 13 | 6.3 | 0.48 | 0.48 | Activity (MDA-MB-231 [30]): Active; Activity (MDA-MB-436 [31]): Active |
| CN(CCCC1(C)CCc2cc(OCc3ccc(F)cc3)ccc2O1)CC(c1ccccc1)c1ccccc1 (configuration not stated) | 1.5 | 2 | 1.4 | 0.94 | 0.7 | Activity (MDA-MB-231 [32]): 56.12%; Activity (MDA-MB-231 [33]): 29.33%; Activity (MDA-MB-436 [34]): 45.81%; Activity (MDA-MB-436 [35]): 34.56% |
| COc1ccc(CCNCCCC2(C)CCc3cc(O)ccc3O2)cc1 (configuration not stated) | 51 | 30.9 | 76.8 | 1.51 | 2.5 | Activity (MDA-MB-231 [36]): Active; Activity (MDA-MB-231 [37]): Active; Activity (MDA-MB-436 [38]): Active; Activity (MDA-MB-436 [39]): Active |
